Laboratory results as given in ChEMBL document CHEMBL5356993, “Novel pyrazolo[3,4-d]pyrimidine derivatives: design, synthesis, anticancer evaluation, VEGFR-2 inhibition, and antiangiogenic activity” (RSC Med Chem, 2023).

Experiments:
[1] = tested on: EKVX; assay: Antiproliferative activity against human EKVX cells assessed as cell growth inhibition at 10 uM incubated for 48 hrs by SRB assay relative to control; type: functional; conditions: read-out: GI
[2] = tested on: IGROV-1; assay: Antiproliferative activity against human IGROV-1 cells assessed as cell growth inhibition at 10 uM incubated for 48 hrs by SRB assay relative to control; type: functional; conditions: read-out: GI
[3] = tested on: SK-MEL-2; assay: Antiproliferative activity against human SK-MEL-2 cells assessed as cell growth inhibition at 10 uM incubated for 48 hrs by SRB assay relative to control; type: functional; conditions: read-out: GI
In short: (§1)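 Cells plated in 96-well plates at […] cells/well and preincubated 24 h at 37 °C, 5% CO2. Time-zero plates were TCA-fixed. Compound was diluted in medium with 50 µg/mL gentamicin and cells exposed for 48 h. Adherent cells fixed with 10% final TCA; suspension cells with 16% final TCA. Plates stained with 0.4% SRB in 1% acetic acid, dye solubilized in 10 mM Trizma, absorbance read at 515 nm. Percent growth calculated against time-zero and control.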

[4] = molecular target: Vascular endothelial growth factor receptor 2 (Homo sapiens, UniProt P35968); assay: Inhibition of VEGFR-2 (unknown origin) incubated for 45 mins by Kinase-Glo Max assay
Sequence of Vascular endothelial growth factor receptor 2 (P35968 whole entry): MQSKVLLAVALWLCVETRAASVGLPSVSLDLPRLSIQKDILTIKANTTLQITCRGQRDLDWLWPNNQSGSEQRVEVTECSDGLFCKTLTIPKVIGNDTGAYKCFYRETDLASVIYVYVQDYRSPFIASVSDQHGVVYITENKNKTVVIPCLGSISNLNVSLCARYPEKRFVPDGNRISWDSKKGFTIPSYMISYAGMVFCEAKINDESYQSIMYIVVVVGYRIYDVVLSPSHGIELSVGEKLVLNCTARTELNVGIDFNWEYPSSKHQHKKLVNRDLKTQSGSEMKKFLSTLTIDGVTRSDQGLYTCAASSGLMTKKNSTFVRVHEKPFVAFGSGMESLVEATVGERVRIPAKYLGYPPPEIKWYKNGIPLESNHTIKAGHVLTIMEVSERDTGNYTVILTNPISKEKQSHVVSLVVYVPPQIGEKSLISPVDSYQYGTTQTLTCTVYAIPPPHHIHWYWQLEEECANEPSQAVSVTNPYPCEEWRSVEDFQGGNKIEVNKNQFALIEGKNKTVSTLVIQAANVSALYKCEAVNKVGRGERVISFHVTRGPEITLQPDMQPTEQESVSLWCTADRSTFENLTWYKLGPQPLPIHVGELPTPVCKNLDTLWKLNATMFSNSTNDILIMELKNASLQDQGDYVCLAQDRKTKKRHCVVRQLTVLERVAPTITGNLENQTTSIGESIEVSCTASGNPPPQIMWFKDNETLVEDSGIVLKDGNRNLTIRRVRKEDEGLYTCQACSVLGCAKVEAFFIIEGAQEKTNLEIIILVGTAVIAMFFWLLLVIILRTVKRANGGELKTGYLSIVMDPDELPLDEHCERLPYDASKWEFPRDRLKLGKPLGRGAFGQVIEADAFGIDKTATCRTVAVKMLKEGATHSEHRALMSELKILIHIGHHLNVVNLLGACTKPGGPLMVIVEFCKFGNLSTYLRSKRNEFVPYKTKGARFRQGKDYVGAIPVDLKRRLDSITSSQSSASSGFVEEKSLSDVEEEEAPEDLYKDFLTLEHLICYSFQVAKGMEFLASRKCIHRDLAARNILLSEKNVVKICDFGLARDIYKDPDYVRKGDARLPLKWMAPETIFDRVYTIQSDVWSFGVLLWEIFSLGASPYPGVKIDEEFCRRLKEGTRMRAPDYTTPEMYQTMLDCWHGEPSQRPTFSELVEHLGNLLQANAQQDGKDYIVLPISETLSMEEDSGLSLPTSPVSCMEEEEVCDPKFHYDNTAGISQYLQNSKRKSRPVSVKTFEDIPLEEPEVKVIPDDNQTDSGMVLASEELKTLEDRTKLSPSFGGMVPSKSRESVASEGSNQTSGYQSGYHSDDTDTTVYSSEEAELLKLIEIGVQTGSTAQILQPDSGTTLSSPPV

[5] = tested on: NCI-H460; assay: Antiproliferative activity against human NCI-H460 cells assessed as cell growth inhibition at 10 uM incubated for 48 hrs by SRB assay relative to control; type: functional; conditions: read-out: GI
[6] = tested on: RXF 393; assay: Antiproliferative activity against human RXF 393 cells assessed as cell growth inhibition at 10 uM incubated for 48 hrs by SRB assay relative to control; type: functional; conditions: read-out: GI; in short: as §1
[7] = tested on: SK-OV-3; assay: Antiproliferative activity against human SK-OV-3 cells assessed as cell growth inhibition at 10 uM incubated for 48 hrs by SRB assay relative to control; type: functional; conditions: read-out: GI; in short: as §1
[8] = tested on: M14; assay: Antiproliferative activity against human M14 cells assessed as cell growth inhibition at 10 uM incubated for 48 hrs by SRB assay relative to control; type: functional; conditions: read-out: GI; in short: as §1
[9] = tested on: K562; assay: Antiproliferative activity against human K562 cells assessed as cell growth inhibition at 10 uM incubated for 48 hrs by SRB assay relative to control; type: functional; conditions: read-out: GI
[10] = tested on: T47D; assay: Cytotoxicity against human T47D cells assessed as cell growth inhibition incubated for 72 hrs by MTT assay; type: functional, cell-based
[11] = tested on: CCRF-CEM; assay: Antiproliferative activity against human CCRF-CEM cells assessed as cell growth inhibition at 10 uM incubated for 48 hrs by SRB assay relative to control; type: functional; conditions: read-out: GI; in short: as §1
[12] = Cytotoxicity against human MCF-10A cells assessed as cell growth inhibition incubated for 72 hrs by MTT assay
[13] = tested on: MCF7; assay: Antiproliferative activity against human MCF7 cells assessed as cell growth inhibition at 10 uM incubated for 48 hrs by SRB assay relative to control; type: functional; conditions: read-out: GI
[14] = tested on: SW-620; assay: Antiproliferative activity against human SW620 cells assessed as cell growth inhibition at 10 uM incubated for 48 hrs by SRB assay relative to control; type: functional; conditions: read-out: GI
In short: (§2)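 Cells pre-incubated 24 h at 37°C, 5% CO2, then exposed to compound (DMSO stock diluted in medium with 50 µg/mL gentamicin) for 48 h. Adherent cells fixed with cold TCA (final 10%, 60 min, 4°C); suspension cells fixed with 16% TCA final. Stained with 0.4% SRB in 1% acetic acid for 10 min, dye solubilized in 10 mM Trizma base, absorbance read at 515 nm. Growth calculated against time-zero and untreated control plates.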

[15] = tested on: NCI-H322M; assay: Antiproliferative activity against human NCI-H322M cells assessed as cell growth inhibition at 10 uM incubated for 48 hrs by SRB assay relative to control; type: functional; conditions: read-out: GI
[16] = tested on: NCI/ADR-RES; assay: Antiproliferative activity against human NCI-ADR-RES cells assessed as cell growth inhibition at 10 uM incubated for 48 hrs by SRB assay relative to control; type: functional; conditions: read-out: GI
[17] = Selectivity index, ratio of IC50 for human MCF-10A cells to IC50 for human T47D cells; conditions: MCF-10A cells versus T47D cells
[18] = tested on: UACC-62; assay: Antiproliferative activity against human UACC-62 cells assessed as cell growth inhibition at 10 uM incubated for 48 hrs by SRB assay relative to control; type: functional; conditions: read-out: GI; in short: as §2
[19] = tested on: DU-145; assay: Antiproliferative activity against human DU-145 cells assessed as cell growth inhibition at 10 uM incubated for 48 hrs by SRB assay relative to control; type: functional; conditions: read-out: GI
[20] = tested on: COLO 205; assay: Antiproliferative activity against human COLO 205 cells assessed as cell growth inhibition at 10 uM incubated for 48 hrs by SRB assay relative to control; type: functional; conditions: read-out: GI
[21] = tested on: CAKI-1; assay: Antiproliferative activity against human CAKI-1 cells assessed as cell growth inhibition at 10 uM incubated for 48 hrs by SRB assay relative to control; type: functional; conditions: read-out: GI
[22] = tested on: T47D; assay: Antiproliferative activity against human T47D cells assessed as cell growth inhibition at 10 uM incubated for 48 hrs by SRB assay relative to control; type: functional; conditions: read-out: GI; in short: as §2
[23] = tested on: BT-549; assay: Antiproliferative activity against human BT-549 cells assessed as cell growth inhibition at 10 uM incubated for 48 hrs by SRB assay relative to control; type: functional; conditions: read-out: GI
[24] = tested on: SK-MEL-5; assay: Antiproliferative activity against human SK-MEL-5 cells assessed as cell growth inhibition at 10 uM incubated for 48 hrs by SRB assay relative to control; type: functional; conditions: read-out: GI; in short: as §1
[25] = tested on: HOP-62; assay: Antiproliferative activity against human HOP-62 cells assessed as cell growth inhibition at 10 uM incubated for 48 hrs by SRB assay relative to control; type: functional; conditions: read-out: GI
[26] = tested on: OVCAR-5; assay: Antiproliferative activity against human OVCAR-5 cells assessed as cell growth inhibition at 10 uM incubated for 48 hrs by SRB assay relative to control; type: functional; conditions: read-out: GI; in short: as §1
[27] = tested on: UACC-257; assay: Antiproliferative activity against human UACC-257 cells assessed as cell growth inhibition at 10 uM incubated for 48 hrs by SRB assay relative to control; type: functional; conditions: read-out: GI; in short: as §2
[28] = tested on: Hs-578T; assay: Antiproliferative activity against human Hs-578T cells assessed as cell growth inhibition at 10 uM incubated for 48 hrs by SRB assay relative to control; type: functional; conditions: read-out: GI; in short: as §1
[29] = tested on: MDA-MB-468; assay: Cytotoxicity against human MDA-MB-468 cells assessed as cell growth inhibition incubated for 72 hrs by MTT assay; type: functional, cell-based; conditions: MDA-MB-468, 72 h
[30] = tested on: MDA-MB-468; assay: Antiproliferative activity against human MDA-MB-468 cells assessed as cell growth inhibition at 10 uM incubated for 48 hrs by SRB assay relative to control; type: functional; conditions: read-out: GI
[31] = Selectivity index, ratio of IC50 for human MCF-10A cells to IC50 for human MDA-MB-468 cells; conditions: MCF-10A cells versus MDA-MB-468 cells

SMILES: Cc1nc2c(cnn2-c2ccccc2)c(=O)n1-c1ccc(NC(=O)c2ccc(Cl)cc2)cc1
- inhibition of growth at 10 µM [1]: 68.5%
- inhibition of growth at 10 µM [2]: 21.3%
- inhibition of growth at 10 µM [3]: 26.1%
- IC50 [4]: 0.2 µM
- inhibition of growth at 10 µM [5]: 28.8%
- inhibition of growth at 10 µM [6]: < 15%
- inhibition of growth at 10 µM [7]: < 15%
- inhibition of growth at 10 µM [8]: 24.6%
- inhibition of growth at 10 µM [9]: 61.3%
- IC50 [10]: 20.1 µM
- inhibition of growth at 10 µM [11]: 25.3%
- IC50 at 72 h [12]: 34.6 µM
- inhibition of growth at 10 µM [13]: 46.8%
- inhibition of growth at 10 µM [14]: 17.3%
- inhibition of growth at 10 µM [15]: < 15%
- inhibition of growth at 10 µM [16]: 44.5%
- selectivity ratio [17]: 1.72
- inhibition of growth at 10 µM [18]: 32.2%
- inhibition of growth at 10 µM [19]: 17.8%
- inhibition of growth at 10 µM [20]: 18.8%
- inhibition of growth at 10 µM [21]: 29.7%
- inhibition of growth at 10 µM [22]: 72.5%
- inhibition of growth at 10 µM [23]: 36%
- inhibition of growth at 10 µM [24]: 80.3%
- inhibition of growth at 10 µM [25]: 41.1%
- inhibition of growth at 10 µM [26]: < 15%
- inhibition of growth at 10 µM [27]: 53.9%
- inhibition of growth at 10 µM [28]: 20.1%
- IC50 [29]: 10.7 µM
- inhibition of growth at 10 µM [30]: 84.3%
- selectivity ratio [31]: 3.24

SMILES: Cc1ccc(C(=O)Nc2ccc(-n3c(C)nc4c(cnn4-c4ccccc4)c3=O)cc2)cc1
- inhibition of growth at 10 µM [1]: 69.5%
- inhibition of growth at 10 µM [2]: 28.4%
- inhibition of growth at 10 µM [3]: 21.7%
- IC50 [4]: 0.261 µM
- inhibition of growth at 10 µM [5]: 24.6%
- inhibition of growth at 10 µM [6]: < 15%
- inhibition of growth at 10 µM [7]: < 15%
- inhibition of growth at 10 µM [8]: 26.8%
- inhibition of growth at 10 µM [9]: 68.8%
- inhibition of growth at 10 µM [11]: 53.7%
- IC50 at 72 h [12]: 58.2 µM
- inhibition of growth at 10 µM [13]: 52.2%
- inhibition of growth at 10 µM [14]: < 15%
- inhibition of growth at 10 µM [15]: < 15%
- inhibition of growth at 10 µM [16]: 47.3%
- inhibition of growth at 10 µM [18]: 39.2%
- inhibition of growth at 10 µM [19]: 15.1%
- inhibition of growth at 10 µM [20]: 22.6%
- inhibition of growth at 10 µM [21]: 27.6%
- inhibition of growth at 10 µM [22]: 65.4%
- inhibition of growth at 10 µM [23]: 40.8%
- inhibition of growth at 10 µM [24]: 93%
- inhibition of growth at 10 µM [25]: 21.2%
- inhibition of growth at 10 µM [26]: < 15%
- inhibition of growth at 10 µM [27]: 58%
- inhibition of growth at 10 µM [28]: 15.2%
- IC50 [29]: 16 µM
- inhibition of growth at 10 µM [30]: 78.9%
- selectivity ratio [31]: 3.63
